A short description of data set [1]: Acute toxicity in Balb/c mouse assessed as lethality at 25 to 50 mg/kg, ip administered 5 times a week for 3 weeks. The format is organism-based. As to conditions: in vivo, 504 h. The gist of the method: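 Male BALB/c nude mice (5–6 weeks) received 5×10^6 Capan-1 cells s.c. in the right armpit. At a mean tumour volume of about 150 mm³, mice were randomised by tumour volume and body weight, 6 per group. Dosing was i.p. in 5% DMSO/20% PEG400/10% Cremophor EL/65% saline, once daily five times per week for 3 weeks. Body weight was measured 2–3 times weekly.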

The nature of data set [2]: Cytotoxicity against […] H9c2 cells assessed as reduction in cell viability incubated for 120 hrs by CCK-8 assay. The format is cell-based. The conditions noted are these: h9c2, 120 h.
Data set [3] deals with T1, Protein cereblon/Poly [ADP-ribose] polymerase 1 (Homo sapiens, UniProt P09874+Q96SW2). The data set can be described thus: Protac activity at CRBN/PARP1 in human LNCaP cells assessed as induction of PARP1 degradation measured after 24 hrs by Western blot analysis. The format is cell-based. The gist of the method: (§1)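 Concentration-response over a wide range, 24 h exposure; PARP1 quantified by western blot and normalized to β-tubulin density; DC50 derived from two biologically independent experiments.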
Background: A western blot detects proteins with antibodies after separation by electrophoresis.
Target sequence in this assay (P09874 whole entry): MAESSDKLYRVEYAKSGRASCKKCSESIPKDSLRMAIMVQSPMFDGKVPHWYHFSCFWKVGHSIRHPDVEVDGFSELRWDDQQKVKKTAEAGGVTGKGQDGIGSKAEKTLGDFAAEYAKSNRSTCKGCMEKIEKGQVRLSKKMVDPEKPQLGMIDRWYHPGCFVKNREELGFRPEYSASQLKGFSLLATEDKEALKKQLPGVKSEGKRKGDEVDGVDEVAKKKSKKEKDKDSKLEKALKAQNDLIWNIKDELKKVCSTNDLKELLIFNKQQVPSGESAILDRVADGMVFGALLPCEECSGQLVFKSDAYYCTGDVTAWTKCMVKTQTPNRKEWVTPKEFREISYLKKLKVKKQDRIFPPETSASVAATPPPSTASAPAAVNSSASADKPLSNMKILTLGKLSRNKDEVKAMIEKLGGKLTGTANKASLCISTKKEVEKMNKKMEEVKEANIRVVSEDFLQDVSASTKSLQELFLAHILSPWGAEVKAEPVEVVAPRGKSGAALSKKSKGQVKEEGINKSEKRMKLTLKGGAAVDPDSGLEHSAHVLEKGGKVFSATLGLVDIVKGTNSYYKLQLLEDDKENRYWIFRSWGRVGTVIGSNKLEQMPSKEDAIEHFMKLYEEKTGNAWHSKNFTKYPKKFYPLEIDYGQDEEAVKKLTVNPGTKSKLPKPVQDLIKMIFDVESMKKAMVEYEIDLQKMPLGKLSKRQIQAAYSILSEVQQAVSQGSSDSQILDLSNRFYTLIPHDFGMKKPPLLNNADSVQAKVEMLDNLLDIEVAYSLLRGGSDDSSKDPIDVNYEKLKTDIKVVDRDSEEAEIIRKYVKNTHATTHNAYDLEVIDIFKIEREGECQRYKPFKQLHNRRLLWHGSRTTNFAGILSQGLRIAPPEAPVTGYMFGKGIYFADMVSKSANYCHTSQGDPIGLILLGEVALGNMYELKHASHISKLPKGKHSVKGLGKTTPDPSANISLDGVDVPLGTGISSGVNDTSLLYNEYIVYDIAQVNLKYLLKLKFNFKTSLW
Target sequence in this assay (Q96SW2 whole entry): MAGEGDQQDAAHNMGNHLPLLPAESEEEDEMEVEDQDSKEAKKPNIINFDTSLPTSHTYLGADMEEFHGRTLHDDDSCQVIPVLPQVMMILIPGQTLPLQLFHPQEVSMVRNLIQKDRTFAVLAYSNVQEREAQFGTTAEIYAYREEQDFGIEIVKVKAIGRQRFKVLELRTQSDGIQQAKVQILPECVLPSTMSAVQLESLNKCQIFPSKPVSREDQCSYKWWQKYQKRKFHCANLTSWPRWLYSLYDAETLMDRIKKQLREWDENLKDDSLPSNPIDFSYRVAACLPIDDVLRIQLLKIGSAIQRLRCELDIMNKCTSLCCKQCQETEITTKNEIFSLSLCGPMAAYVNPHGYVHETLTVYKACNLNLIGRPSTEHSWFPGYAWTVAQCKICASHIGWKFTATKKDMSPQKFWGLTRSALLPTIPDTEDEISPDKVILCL

The target of data set [4] is T1, Protein cereblon/Poly [ADP-ribose] polymerase 1. Briefly: Protac activity at CRBN/PARP1 in human 22Rv1 cells assessed as induction of PARP1 degradation measured after 24 hrs by Western blot analysis. The format is cell-based. The gist of the method:
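The cell line was treated 24 h across a concentration range. PARP1 was measured by western blot against β-tubulin. DC50 is the average of two biologically independent experiments.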
Target sequence in this assay (P09874 whole entry): as the sequence (P09874 whole entry) above
Target sequence in this assay (Q96SW2 whole entry): as the sequence (Q96SW2 whole entry) above

Data set [5] relates to MCF-10A. The data set can be described thus: Cytotoxicity against human MCF-10A cells assessed as reduction in cell viability incubated for 120 hrs by CCK-8 assay. The format is cell-based. (In general: Tetrazolium dyes change colour on reduction, which living cells bring about.)
Data set [6] deals with T1, Protein cereblon/Poly [ADP-ribose] polymerase 1. The data set can be described thus: Protac activity at CRBN/PARP1 in human PC-3 cells assessed as induction of PARP1 degradation measured after 24 hrs by Western blot analysis. The format is cell-based. The gist of the method:
as §1
Target sequence in this assay (P09874 whole entry): as the sequence (P09874 whole entry) above
Target sequence in this assay (Q96SW2 whole entry): as the sequence (Q96SW2 whole entry) above

Data set [7] can be described thus: Plasma concentration in ICR mouse at 25 mg/kg, ip at 1 hr postinjection by LC-tandem mass spectrometry analysis. The format is ADME, organism-based. The gist of the method: (§2)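 Female ICR mice (20-23 g, 6-7 weeks old, n = 3) received a single 25 mg/kg intraperitoneal dose formulated in 5% DMSO/15% Solutol HS15/80% D5W. Plasma was sampled at 0.5, 1, 2, 4, 6, 8 and 24 h and protein-precipitated with methanol. Compound was quantified by LC-MS/MS against a standard curve.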

Data set [8] has as its system MDA-MB-468. The data set can be described thus: Antiproliferation activity against human MDA-MB-468 assessed as cell growth inhibition incubated for 7 days by CCK-8 assay. The format is functional, cell-based. The conditions noted are these: time 7.0 day. The gist of the method: (§3)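 Cells were sub-cultured at least twice and seeded for 24 h before dosing. Compounds came from 10 mM DMSO stocks, given as 10 points of 3-fold serial dilution starting at 10-20 μM. Incubation was about 7 days (Capan-1 13 days) at 37 °C, 5% CO2. Read-out was CCK-8 absorbance at 450 nm, as % growth versus DMSO wells (duplicate wells). IC50 was fitted by nonlinear regression; three independent experiments.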

For data set [9], the system named is CAPAN-1. The data set can be described thus: Induction of DNA damage in human Capan1 cells assessed as increase in gammaH2AX foci formation incubated for 24 hrs by Western blot analysis. The format is functional, cell-based. The conditions noted are these: dose microM 0.1-10, time 24.0 hrs. The gist of the method: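 MDA-MB-436 (BRCA1-/-) or Capan-1 (BRCA2-/-) cells were treated 24 h at the indicated concentrations. Lysis was in RIPA buffer with protease inhibitors, and 20-30 μg protein was run on SDS-PAGE. Blots were probed for γH2AX, with β-tubulin as the loading control, and detected by ECL.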

The target of data set [10] is T1, Protein cereblon/Poly [ADP-ribose] polymerase 1. The data set can be described thus: Protac activity at CRBN/PARP1 in human Capan1 cells assessed as induction of PARP1 degradation at 1 to 1000 nM incubated for 24 hrs by Western blot analysis. The format is cell-based. The conditions noted are these: CAPAN-1, dose nM 1-1000, time 24.0 hrs. The gist of the method: (§4)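 Capan-1 cells were treated 24 h (1-1000 nM, or a wider dose range for DC50). Lysis was in RIPA buffer with protease inhibitors, and 20-30 μg protein was blotted. PARP1 was normalized to β-tubulin and to DMSO control, quantified by densitometry. DC50 came from two independent experiments.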
Target sequence in this assay (P09874 2-1014 limits assumed): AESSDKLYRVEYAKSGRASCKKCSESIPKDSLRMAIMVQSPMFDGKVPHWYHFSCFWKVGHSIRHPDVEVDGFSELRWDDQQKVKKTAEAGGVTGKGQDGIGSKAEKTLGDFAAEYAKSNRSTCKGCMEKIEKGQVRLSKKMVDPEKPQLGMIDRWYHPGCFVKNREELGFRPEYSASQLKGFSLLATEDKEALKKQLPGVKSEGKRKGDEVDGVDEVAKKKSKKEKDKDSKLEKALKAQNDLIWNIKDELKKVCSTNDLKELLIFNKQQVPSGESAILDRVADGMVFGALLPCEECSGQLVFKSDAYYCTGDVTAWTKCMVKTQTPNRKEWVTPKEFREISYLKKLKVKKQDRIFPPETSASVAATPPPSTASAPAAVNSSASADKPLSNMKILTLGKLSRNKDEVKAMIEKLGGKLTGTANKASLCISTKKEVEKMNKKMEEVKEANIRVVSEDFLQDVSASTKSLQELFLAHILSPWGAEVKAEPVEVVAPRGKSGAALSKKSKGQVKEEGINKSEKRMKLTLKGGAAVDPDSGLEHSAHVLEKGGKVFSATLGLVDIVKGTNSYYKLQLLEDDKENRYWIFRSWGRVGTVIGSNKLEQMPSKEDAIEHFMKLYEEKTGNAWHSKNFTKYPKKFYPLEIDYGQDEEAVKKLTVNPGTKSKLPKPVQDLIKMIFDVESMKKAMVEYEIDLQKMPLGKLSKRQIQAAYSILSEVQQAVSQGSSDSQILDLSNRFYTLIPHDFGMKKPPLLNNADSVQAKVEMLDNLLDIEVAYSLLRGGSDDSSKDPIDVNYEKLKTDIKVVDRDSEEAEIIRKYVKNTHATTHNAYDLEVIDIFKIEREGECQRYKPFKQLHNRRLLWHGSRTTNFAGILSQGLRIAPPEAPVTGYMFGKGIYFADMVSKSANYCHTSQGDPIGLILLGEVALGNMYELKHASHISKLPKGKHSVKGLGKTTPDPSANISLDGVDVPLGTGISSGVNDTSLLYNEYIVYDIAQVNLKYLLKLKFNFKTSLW
Target sequence in this assay (Q96SW2 whole entry partner): as the sequence (Q96SW2 whole entry) above

The test system of data set [11] is CAPAN-1. The data set can be described thus: Antiproliferative activity against human CAPAN-1 cells assessed as cell growth inhibition incubated for 13 days by CCK-8 assay. As to conditions: CAPAN-1, 312 h. The format is functional, cell-based. The gist of the method:
as §3

The target of data set [12] is T1, Protein cereblon/Poly [ADP-ribose] polymerase 1. The data set can be described thus: Protac activity at CRBN/PARP1 in human SW-620 cells assessed as induction of PARP1 degradation at 10 nM incubated for 24 hrs by Western blot analysis relative to control. The format is cell-based.
Target sequence in this assay (P09874 2-1014 limits assumed): as the sequence (P09874 2-1014 limits assumed) above
Target sequence in this assay (Q96SW2 whole entry partner): as the sequence (Q96SW2 whole entry) above
Data set [13] has the same target. Briefly: Protac activity at CRBN/PARP1 in human SW620 cells assessed as reduction in PARP1 protein level at 0.01 to 10 uM incubated for 12 hrs by western blot analysis. The format is cell-based. The conditions noted are these: SW-620, dose microM 0.01-10, time 12.0 hrs. The gist of the method:
(§5)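 MDA-MB-436 or SW620 cells dosed at 1, 10, 100, 1000 nM and 10 µM for 12 h; PARP1 assessed by western blot of RIPA lysates (20-30 µg protein), β-tubulin as loading control.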
Target sequence in this assay (P09874 2-1014 limits assumed): as the sequence (P09874 2-1014 limits assumed) above
Target sequence in this assay (Q96SW2 whole entry partner): as the sequence (Q96SW2 whole entry) above

The target is the same in data set [14]. The data set can be described thus: Protac activity at CRBN/PARP1 in human MDA-MB-436 cells assessed as induction of PARP1 degradation at 30 nM incubated for 24 hrs in presence of 0.1 to 1 uM PARP1 inhibitor olaparib by Western blot analysis.
Target sequence in this assay (P09874 2-1014 limits assumed): as the sequence (P09874 2-1014 limits assumed) above
Target sequence in this assay (Q96SW2 whole entry partner): as the sequence (Q96SW2 whole entry) above
Data set [15] has the same target. Briefly: Protac activity at CRBN/PARP1 in human Capan1 cells assessed as PARP1 protein degradation at 1 to 10 nM incubated for 24 hrs by western blot analysis. The format is cell-based. As to conditions: CAPAN-1, dose nM 1-10, time 24.0 hrs. The gist of the method: as §4
Target sequence in this assay (P09874 2-1014 limits assumed): as the sequence (P09874 2-1014 limits assumed) above
Target sequence in this assay (Q96SW2 whole entry partner): as the sequence (Q96SW2 whole entry) above
The target is the same in data set [16]. Briefly: Protac activity at CRBN/PARP1 in human SW-620 cells assessed as induction of PARP1 degradation at 30 nM incubated for 24 hrs in presence of proteasome inhibitor carfilzomib by Western blot analysis. The format is cell-based.
Target sequence in this assay (P09874 2-1014 limits assumed): as the sequence (P09874 2-1014 limits assumed) above
Target sequence in this assay (Q96SW2 whole entry partner): as the sequence (Q96SW2 whole entry) above
A short description of data set [17]: AUCall in ICR mouse at 25 mg/kg, ip by LC-tandem mass spectrometry analysis. The format is ADME, organism-based. Details: dose 25 mg/kg. As to conditions: in vivo. The gist of the method:
as §2

Data set [18] in a line: Acute toxicity in Balb/c mouse xenografted with Capan1 cells assessed as lethality at 25 to 50 mg/kg, ip qd administered for 5 days in presence of cisplatin. The format is organism-based. As to conditions: in vivo, 120 h, dose 25-50 mg/kg, time 5 day. The gist of the method:
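Male BALB/c nude mice (5–6 weeks) carried s.c. Capan-1 xenografts (5×10^6 cells, right armpit) and were randomised at about 150 mm³, 6 per group. The agent was given once daily on days 0–4, by oral gavage or i.p., in DMSO/PEG400/Cremophor EL/saline vehicle. Cisplatin 6 mg/kg in saline was given i.p. on day 2, 45 min after the agent. Body weight was recorded 2–3 times weekly.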

Data set [19] addresses T1, Protein cereblon/Poly [ADP-ribose] polymerase 1. Briefly: Protac activity at CRBN/PARP1 in human MDA-MB-436 cells assessed as reduction in PARP1 protein level at 0.01 to 10 uM incubated for 12 hrs by western blot analysis. The format is cell-based. As to conditions: dose microM 0.01-10, time 12.0 hrs. The gist of the method:
as §5

Data set [20] shares this target. The data set can be described thus: Protac activity at CRBN/PARP1 in human CAPAN-1 cells assessed as induction of PARP1 degradation at 100 nM measured after 6 hrs by Western blot analysis. The format is cell-based. The gist of the method:
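Capan-1 cells were treated with 100 nM over a time course. PARP1 was measured by western blot and normalized to β-tubulin.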

Consider 1 compound from ChEMBL document CHEMBL4699498 (J Med Chem, 2020).

pIC50: −log10 of the molar value. Calls of active or inactive are those of the source. No cut-off for these calls is given here. Bounds are passed on as bounds.

One may read the DC50 as the midpoint of the concentration-degradation curve. What is called pIC50 is the IC50 on a negative log10 scale, so that one unit is a factor of ten. Broadly, the AUC is the area under the concentration-time curve, a measure of exposure.

For the compound `O=C(CCCCCCCCCCC(=O)N1CCN(C(=O)c2cc(Cc3n[nH]c(=O)c4ccccc34)ccc2F)CC1)NCCNc1cccc2c1C(=O)N(C1CCC(=O)NC1=O)C2=O` (stereo not given), the Activity result is “Non-Toxic” in [1]; “Non-Toxic” in data set [2]; “Non-Toxic” in [5]; “Dose-dependent effect” in [9]; > 99% in [12]; “Non-Toxic” in data set [18]. The DC50 amounted to 1.08 nM in data set [3], 0.512 nM in [4] and 0.578 nM in [6]. For the same compound, the concentration at 1 h in [7] came to 1830 nM. Further, the outcome in [8], in [10], in [13], in [15], in data set [19] and in [20] was Active. Also, the pIC50 in [11] was 7.25. Besides, the result in data set [14] and in [16] was inactive. This compound also returned an AUC in data set [17] of 5320 ng·h/mL.
